Data from ChEMBL document CHEMBL1134340, “GnRH antagonists: a new generation of long acting analogues incorporating p-ureido-phenylalanines at positions 5 and 6” (J Med Chem, 2001).
In brackets after ≈: the same amount, converted by molar mass. *1 amine or outer side, *2 acyl side, *3 side chain or, on linkers, in order; H or OH if unused. Where a SMILES comes first, the peptide text is derived from it. [ ]: non-standard residue; d: D form. Phe(4-NH(5-NH2triazol-3-yl)) = Nc1nc(Nc2ccc(C[C@H](N)C(=O)O)cc2)n[nH]1; X1 = Nc1nc(Nc2ccc(C[C@@H](N[*:1])C(=O)[*:2])cc2)n[nH]1; dPhe(4-NHCONH2) = NC(=O)Nc1ccc(C[C@@H](N)C(=O)O)cc1; Phe(4-NHCONH2) = NC(=O)Nc1ccc(C[C@H](N)C(=O)O)cc1; dPhe(4-Cl) = N[C@H](Cc1ccc(Cl)cc1)C(=O)O; d2Nal = N[C@H](Cc1ccc2ccccc2c1)C(=O)O; Lys(iPr) = CC(C)NCCCC[C@H](N)C(=O)O; d3Pal = N[C@H](Cc1cccnc1)C(=O)O

Legend:
Rattus norvegicus [1] = species on record: Rattus norvegicus; experiment: Compound was tested for histamine release at a concentration of 300 ug/mL; format: functional
How it was run: (§1)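 Sprague-Dawley rat peritoneal mast cells, Percoll-purified, in heparinized balanced salt solution with albumin, pH 7.2. Cells exposed to compound or vehicle for 2 min at 37 °C. Supernatant histamine measured spectrofluorometrically after o-phthalaldehyde derivatization; pellets lysed for retained histamine. Reported as % of total histamine released, corrected for spontaneous release in vehicle.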

Rattus norvegicus [2] = species on record: Rattus norvegicus; experiment: Compound was tested for inhibition of Leutenizing hormone release at 96 hours (very long duration) in castrated male rat assay; format: functional; design: concentration or dose not given beside the values
How it was run: (§2)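 Male Sprague-Dawley rats (180-200 g), castrated under ether 10 days earlier, 5 per group. 50 µg/rat given sc in 100 µL 40 mM phosphate buffer with 0.1% BSA and 0.6% DMSO; acyline run as internal standard. Tail blood taken predose and at 24, 48, 72, 96 (sometimes 120) h; plasma LH by RIA. Duration classed by >80% LH inhibition at each time.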

Rattus norvegicus [3] = species on record: Rattus norvegicus; experiment: Compound was tested for histamine release at a concentration of 100 ug/mL; format: functional; how it was run: as §1
Rattus norvegicus [4] = species on record: Rattus norvegicus; experiment: Compound was tested for histamine release at a concentration of 30 ug/mL; format: functional; how it was run: as §1
Rattus norvegicus [5] = species on record: Rattus norvegicus; experiment: Effective dose for histamine release was determined; format: functional
How it was run: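 ED50 for histamine release calculated from % release values across concentrations in rat peritoneal mast cell assay (2 min, 37 °C, o-phthalaldehyde fluorometric read-out, corrected for vehicle release).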

Rattus norvegicus [6] = species on record: Rattus norvegicus; experiment: Compound was tested for histamine release at a concentration of 10 ug/mL; format: functional; how it was run: as §1
[7] = molecular target: T1, Gonadotropin-releasing hormone receptor (Homo sapiens, UniProt P30968); experiment: Competitive antagonism of GnRH-induced response in the reporter gene assay; format: functional; conditions: for Kb: read-out: pA2 (converted)
T1 sequence (P30968 whole entry): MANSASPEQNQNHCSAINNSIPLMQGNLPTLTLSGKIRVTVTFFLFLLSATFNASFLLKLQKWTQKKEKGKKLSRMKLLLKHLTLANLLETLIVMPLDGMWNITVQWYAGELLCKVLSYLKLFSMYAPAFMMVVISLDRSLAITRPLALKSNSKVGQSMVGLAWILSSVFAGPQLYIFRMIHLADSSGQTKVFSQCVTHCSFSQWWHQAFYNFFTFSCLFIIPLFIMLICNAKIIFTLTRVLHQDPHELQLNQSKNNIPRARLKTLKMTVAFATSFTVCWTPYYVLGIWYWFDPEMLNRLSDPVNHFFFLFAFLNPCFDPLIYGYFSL
How it was run: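 Same HEK293 human GnRH receptor luciferase reporter cells. Seven-point GnRH curve (10 µM to 10 pM final) run in duplicate without or with four to five increasing compound concentrations (10 min preincubation, 37 °C), then 5 h and luminescence. GnRH EC50 at each level by four-parameter logistic fit, giving pA2; mean of two determinations in duplicate.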

[8] = molecular target: T1, Gonadotropin-releasing hormone receptor; experiment: Antagonism of human GnHR receptor, determined in a reporter gene assay in HEK293 cells; format: functional, cell-based
How it was run: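 HEK293 cells stably expressing cloned human GnRH receptor plus luciferase reporter under LH alpha subunit promoter, plated 24 h before assay. Compound in 1% DMSO added 10 min at 37 °C, then GnRH at 3 nM final; 5 h incubation, luciferase luminescence read. Six concentrations in duplicate; blank-subtracted cps as % of GnRH control; mean of two determinations.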

Rattus norvegicus [9] = species on record: Rattus norvegicus; experiment: Compound was tested for inhibition of Leutenizing hormone release at 72 hours (long duration) in castrated male rat assay; format: functional; design: concentration or dose not given beside the values; how it was run: as §2
Rattus norvegicus [10] = species on record: Rattus norvegicus; experiment: Compound was tested for inhibition of Leutenizing hormone release at 24 hours (short duration) in castrated male rat assay; format: functional; design: concentration or dose not given beside the values; how it was run: as §2

Kb [7]	IC50 [8]	SMILES	HR (Rattus norvegicus [1])	Inhibition (Rattus norvegicus [2])	HR (Rattus norvegicus [3])	HR (Rattus norvegicus [4])	Inhibition (Rattus norvegicus [10])	also measured
1.26 nM	5 nM	CCNC(=O)Nc1ccc(C[C@H](NC(=O)[C@H](CO)NC(=O)[C@@H](Cc2cccnc2)NC(=O)[C@@H](Cc2ccc(Cl)cc2)NC(=O)[C@@H](Cc2ccc3ccccc3c2)NC(C)=O)C(=O)N[C@H](Cc2ccc(NC(=O)NCC)cc2)C(=O)N[C@@H](CC(C)C)C(=O)N[C@@H](CCCCNC(C)C)C(=O)N2CCC[C@H]2C(=O)N[C@H](C)C(N)=O)cc1	–	–	–	–	>80%	–
2.51 nM	6.8 nM	CC(=O)Nc1ccc(C[C@H](NC(=O)[C@H](CO)NC(=O)[C@@H](Cc2cccnc2)NC(=O)[C@@H](Cc2ccc(Cl)cc2)NC(=O)[C@@H](Cc2ccc3ccccc3c2)NC(C)=O)C(=O)N[C@H](Cc2ccc(NC(C)=O)cc2)C(=O)N[C@@H](CC(C)C)C(=O)N[C@@H](CCCCNC(C)C)C(=O)N2CCC[C@H]2C(=O)N[C@H](C)C(N)=O)cc1 [ACYLINE]	87%	–	56%	43%	–	ED50 (Rattus norvegicus [5]): 66 µg/mL (≈ 43 µM); Inhibition (Rattus norvegicus [9]): >80%
1.58 nM	2.8 nM	CC(=O)N[C@H](Cc1ccc2ccccc2c1)C(=O)N[C@H](Cc1ccc(Cl)cc1)C(=O)N[C@H](Cc1cccnc1)C(=O)N[C@@H](CO)C(=O)N[C@@H](Cc1ccc(NC(N)=O)cc1)C(=O)N[C@H](Cc1ccc(NC(N)=O)cc1)C(=O)N[C@@H](CC(C)C)C(=O)N[C@@H](CCCCNC(C)C)C(=O)N1CCC[C@H]1C(=O)N[C@H](C)C(N)=O (Ac-[d2Nal][dPhe(4-Cl)][d3Pal]S[Phe(4-NHCONH2)][dPhe(4-NHCONH2)]L[Lys(iPr)]P[dA]-NH2)	–	–	153%	75%	–	HR (Rattus norvegicus [6]): <10%; Inhibition (Rattus norvegicus [9]): >80%
–	8.2 nM	CC(=O)Nc1ccc(C[C@@H](NC(=O)[C@H](Cc2ccc(NC(=O)c3cnc(O)nc3O)cc2)NC(=O)[C@H](CO)NC(=O)[C@@H](Cc2cccnc2)NC(=O)[C@@H](Cc2ccc(Cl)cc2)NC(=O)[C@@H](Cc2ccc3ccccc3c2)NC(C)=O)C(=O)N[C@@H](CC(C)C)C(=O)N[C@@H](CCCCNC(C)C)C(=O)N2CCC[C@H]2C(=O)N[C@H](C)C(N)=O)cc1	–	–	–	–	>80%	–
0.794 nM	8.1 nM	CC(=O)Nc1ccc(C[C@@H](NC(=O)[C@H](Cc2ccc(NC(=O)[C@@H]3CC(=O)NC(=O)N3)cc2)N(C)C(=O)[C@H](CO)NC(=O)[C@@H](Cc2cccnc2)NC(=O)[C@@H](Cc2ccc(Cl)cc2)NC(=O)[C@@H](Cc2ccc3ccccc3c2)NC(C)=O)C(=O)N[C@@H](CC(C)C)C(=O)N[C@@H](CCCCNC(C)C)C(=O)N2CCC[C@H]2C(=O)N[C@H](C)C(N)=O)cc1	–	–	124%	50%	>80%	–

Second part, the compound before the results:

SMILES	Kb [7]	IC50 [8]	HR (Rattus norvegicus [1])	Inhibition (Rattus norvegicus [2])	HR (Rattus norvegicus [3])	HR (Rattus norvegicus [4])	Inhibition (Rattus norvegicus [10])	also measured
CC(=O)N[C@H](Cc1ccc2ccccc2c1)C(=O)N[C@H](Cc1ccc(Cl)cc1)C(=O)N[C@H](Cc1cccnc1)C(=O)N[C@@H](CO)C(=O)N[C@@H](Cc1ccc(NC(=O)[C@@H]2CC(=O)NC(=O)N2)cc1)C(=O)N[C@H](Cc1cccnc1)C(=O)N[C@@H](CC(C)C)C(=O)N[C@@H](CCCCNC(C)C)C(=O)N1CCC[C@H]1C(=O)N[C@H](C)C(N)=O	–	–	62%	>80%	68%	–	–	–
CC(=O)N[C@H](Cc1ccc2ccccc2c1)C(=O)N[C@H](Cc1ccc(Cl)cc1)C(=O)N[C@H](Cc1cccnc1)C(=O)N[C@@H](CO)C(=O)N[C@@H](Cc1ccc(NC(=O)[C@@H]2CC(=O)NC(=O)N2)cc1)C(=O)N[C@H](Cc1ccc(CNC(N)=O)cc1)C(=O)N[C@@H](CC(C)C)C(=O)N[C@@H](CCCCNC(C)C)C(=O)N1CCC[C@H]1C(=O)N[C@H](C)C(N)=O	–	–	64%	>80%	48%	21%	–	–
CC(=O)N[C@H](Cc1ccc2ccccc2c1)C(=O)N[C@H](Cc1ccc(Cl)cc1)C(=O)N[C@H](Cc1cccnc1)C(=O)N[C@@H](CO)C(=O)N[C@@H](Cc1ccc(Nc2n[nH]c(N)n2)cc1)C(=O)N[C@H](Cc1ccc(Nc2n[nH]c(N)n2)cc1)C(=O)N[C@@H](CC(C)C)C(=O)N[C@@H](CCCCNC(C)C)C(=O)N1CCC[C@H]1C(=O)N[C@H](C)C(N)=O.CC(=O)O [PRAZARELIX ACETATE] (Ac-[d2Nal][dPhe(4-Cl)][d3Pal]S[Phe(4-NH(5-NH2triazol-3-yl))][X1]L[Lys(iPr)]P[dA]-NH2)	1.58 nM	6.9 nM	–	–	93%	70%	–	ED50 (Rattus norvegicus [5]): 19 µg/mL; HR (Rattus norvegicus [6]): 17%; Inhibition (Rattus norvegicus [9]): >80%
CC(=O)Nc1ccc(C[C@@H](NC(=O)[C@H](CCNC(N)=O)NC(=O)[C@H](CO)NC(=O)[C@@H](Cc2cccnc2)NC(=O)[C@@H](Cc2ccc(Cl)cc2)NC(=O)[C@@H](Cc2ccc3ccccc3c2)NC(C)=O)C(=O)N[C@@H](CC(C)C)C(=O)N[C@@H](CCCCNC(C)C)C(=O)N2CCC[C@H]2C(=O)N[C@H](C)C(N)=O)cc1	–	–	–	–	–	–	>80%	–
CC(=O)Nc1ccc(C[C@@H](NC(=O)[C@H](CNC(N)=O)NC(=O)[C@H](CO)NC(=O)[C@@H](Cc2cccnc2)NC(=O)[C@@H](Cc2ccc(Cl)cc2)NC(=O)[C@@H](Cc2ccc3ccccc3c2)NC(C)=O)C(=O)N[C@@H](CC(C)C)C(=O)N[C@@H](CCCCNC(C)C)C(=O)N2CCC[C@H]2C(=O)N[C@H](C)C(N)=O)cc1	–	–	–	–	–	–	>80%	–
CNC(=O)NCc1ccc(C[C@@H](NC(=O)[C@H](Cc2ccc(NC(=O)[C@@H]3CC(=O)NC(=O)N3)cc2)NC(=O)[C@H](CO)NC(=O)[C@@H](Cc2cccnc2)NC(=O)[C@@H](Cc2ccc(Cl)cc2)NC(=O)[C@@H](Cc2ccc3ccccc3c2)NC(C)=O)C(=O)N[C@@H](CC(C)C)C(=O)N[C@@H](CCCCNC(C)C)C(=O)N2CCC[C@H]2C(=O)N[C@H](C)C(N)=O)cc1	–	–	67%	>80%	56%	–	–	–
COc1ccc(NC(=O)NC[C@H](NC(=O)[C@H](CO)NC(=O)[C@@H](Cc2cccnc2)NC(=O)[C@@H](Cc2ccc(Cl)cc2)NC(=O)[C@@H](Cc2ccc3ccccc3c2)NC(C)=O)C(=O)N[C@H](Cc2ccc(NC(C)=O)cc2)C(=O)N[C@@H](CC(C)C)C(=O)N[C@@H](CCCCNC(C)C)C(=O)N2CCC[C@H]2C(=O)N[C@H](C)C(N)=O)cc1	–	–	–	–	–	–	>80%	–
CC(=O)N[C@H](Cc1ccc2ccccc2c1)C(=O)N[C@H](Cc1ccc(Cl)cc1)C(=O)N[C@H](Cc1cccnc1)C(=O)N[C@@H](CO)C(=O)N[C@@H](Cc1ccc(NC(=O)[C@H]2CC(=O)NC(=O)N2)cc1)C(=O)N[C@H](Cc1ccc(NC(N)=O)cc1)C(=O)N[C@@H](CC(C)C)C(=O)N[C@@H](CCCCNC(C)C)C(=O)N1CCC[C@H]1C(=O)N[C@H](C)C(N)=O	–	–	68%	>80%	54%	–	–	ED50 (Rattus norvegicus [5]): 170 µg/mL (≈ 104 µM); pA2 [7]: 8.8; IC50 ([8]; hek293): 3 nM
CC(=O)N[C@H](Cc1ccc2ccccc2c1)C(=O)N[C@H](Cc1ccc(Cl)cc1)C(=O)N[C@H](Cc1cccnc1)C(=O)N[C@@H](CO)C(=O)N[C@@H](Cc1ccc(NC(=O)[C@H]2CC(=O)NC(=O)N2)cc1)C(=O)N[C@H](Cc1ccc(NC(=O)[C@H]2CC(=O)NC(=O)N2)cc1)C(=O)N[C@@H](CC(C)C)C(=O)N[C@@H](CCCCNC(C)C)C(=O)N1CCC[C@H]1C(=O)N[C@H](C)C(N)=O	–	–	64%	>80%	69%	–	–	pA2 [7]: 9; IC50 ([8]; hek293): 7.7 nM
CC(=O)N[C@H](Cc1ccc2ccccc2c1)C(=O)N[C@H](Cc1ccc(Cl)cc1)C(=O)N[C@H](Cc1cccnc1)C(=O)N[C@@H](CO)C(=O)N[C@@H](Cc1ccc(NC(=O)[C@@H]2CC(=O)NC(=O)N2)cc1)C(=O)N[C@H](Cc1ccc2ccccc2c1)C(=O)N[C@@H](CC(C)C)C(=O)N[C@@H](CCCCNC(C)C)C(=O)N1CCC[C@H]1C(=O)N[C@H](C)C(N)=O	–	–	–	–	–	–	>80%	–
CCNC(=O)NC[C@H](NC(=O)[C@H](CO)NC(=O)[C@@H](Cc1cccnc1)NC(=O)[C@@H](Cc1ccc(Cl)cc1)NC(=O)[C@@H](Cc1ccc2ccccc2c1)NC(C)=O)C(=O)N[C@H](Cc1ccc(NC(C)=O)cc1)C(=O)N[C@@H](CC(C)C)C(=O)N[C@@H](CCCCNC(C)C)C(=O)N1CCC[C@H]1C(=O)N[C@H](C)C(N)=O	–	–	–	–	–	–	>80%	–
